Test results published in publication PMC4824005 (Nature structural & molecular biology, 2015).

Tested on: Shc1 phosphorylated at Tyr239 and Tyr240 in MCF10A cells
Assay: Immunoblot of dual Shc1 phosphorylation in MCF10A cells
Format: cell-based
Details: 1ng/mL EGF, 3 min
How it was run: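 MCF10A cells (STR-authenticated, mycoplasma-free) were kept in HuMEC medium and held 16 h in growth-factor-free medium before pretreatment with test compound and EGF stimulation. Cells were lysed in RIPA buffer containing protease and phosphatase inhibitors. Lysates were separated by SDS-PAGE, transferred to nitrocellulose and immunoblotted with phospho-Shc and total Shc antibodies.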

B1: EGF: EGF, used at 1ng/mL to stimulate MCF10A cells (protein, UniProt P01133 23-1207, looked up)
Pro-epidermal growth factor: PQHWSCPEGTLAGNGNSTCVGPAPFLIFSHGNSIFRIDTEGTNYEQLVVDAGVSVIMDFHYNEKRIYWVDLERQLLQRVFLNGSRQERVCNIEKNVSGMAINWINEEVIWSNQQEGIITVTDMKGNNSHILLSALKYPANVAVDPVERFIFWSSEVAGSLYRADLDGVGVKALLETSEKITAVSLDVLDKRLFWIQYNREGSNSLICSCDYDGGSVHISKHPTQHNLFAMSLFGDRIFYSTWKMKTIWIANKHTGKDMVRINLHSSFVPLGELKVVHPLAQPKAEDDTWEPEQKLCKLRKGNCSSTVCGQDLQSHLCMCAEGYALSRDRKYCEDVNECAFWNHGCTLGCKNTPGSYYCTCPVGFVLLPDGKRCHQLVSCPRNVSECSHDCVLTSEGPLCFCPEGSVLERDGKTCSGCSSPDNGGCSQLCVPLSPVSWECDCFPGYDLQLDEKSCAASGPQPFLLFANSQDIRHMHFDGTDYGTLLSQQMGMVYALDHDPVENKIYFAHTALKWIERANMDGSQRERLIEEGVDVPEGLAVDWIGRRFYWTDRGKSLIGRSDLNGKRSKIITKENISQPRGIAVHPMAKRLFWTDTGINPRIESSSLQGLGRLVIASSDLIWPSGITIDFLTDKLYWCDAKQSVIEMANLDGSKRRRLTQNDVGHPFAVAVFEDYVWFSDWAMPSVMRVNKRTGKDRVRLQGSMLKPSSLVVVHPLAKPGADPCLYQNGGCEHICKKRLGTAWCSCREGFMKASDGKTCLALDGHQLLAGGEVDLKNQVTPLDILSKTRVSEDNITESQHMLVAEIMVSDQDDCAPVGCSMYARCISEGEDATCQCLKGFAGDGKLCSDIDECEMGVPVCPPASSKCINTEGGYVCRCSEGYQGDGIHCLDIDECQLGEHSCGENASCTNTEGGYTCMCAGRLSEPGLICPDSTPPPHLREDDHHYSVRNSDSECPLSHDGYCLHDGVCMYIEALDKYACNCVVGYIGERCQYRDLKWWELRHAGHGQQQKVIVVAVCVVVLVMLLLLSLWGAHYYRTQKLLSKNPKNPYEESSRDVRSRRPADTEDGMSSCPQPWFVVIKEHQDLKNGGQPVAGEDGQAADGSMQPTSWRQEPQLCGMGTEQGCWIPVSSDKGSCPQVMERSFHMPSYGTQTLEGGVEKPHSLLSANPLWQQRALDPPHQMELTQ
modifications: Pro-epidermal growth factor
  EGF-stimulated phosphorylation of Shc1 at both Tyr239 and Tyr240: significant phosphorylation of both Tyr239 and Tyr240 was detected
